# Bioassay records as filed in PubChem.
# Only some compounds are listed: those with a hit (about 2% of all), similar ones and a draw of the others.
# MBD2 inh = inhibitors of MBD2 binding to methylated DNA, primary screen, biochemical, TR-FRET, DNA-binding domain, human | Methyl-CpG-binding domain protein 2 (Homo sapiens), Q9UBB5 | MBD2 binding to methylated oligonucleotide | inhibition, % at 4.4 µM | 370,000 tested, 0.31% active | AID 686964, 2013; in the data active = inhibition above about 13%
# ASAP1 inh = inhibitors of human ASAP1 ArfGAP activity, primary screen, biochemical, fluorescence polarization; Arf-GAP with SH3 domain, ANK repeat and PH domain-containing protein 1 (Homo sapiens), …; ASAP1-stimulated ARF1 GTP hydrolysis, GDP FP detection; inhibition, % at 16.5 µM; 360,000 tested, 0.19% active; AID 624377, 2012; in the data active = inhibition above about 25%;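 also: 0% = vehicle with enzyme and substrate and 100% = no enzyme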
# ARFGAP1 inhibitor = inhibitors of rat ARFGAP1 GAP activity, primary screen, biochemical, fluorescence polarization, GDP tracer; ADP-ribosylation factor GTPase-activating protein 1 (Rattus norvegicus), Q62848; 360,000 tested, 0.26% active; inhibition, % at 16.5 µM; Arfgap1-stimulated ARF1 GTP hydrolysis, GDP FP detection;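 active = inhibition above a per-plate limit, mean inhibition of low control wells plus 3 SD, cut at about 25% in these data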;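 also: 0% = DMSO wells with enzyme and 100% = wells lacking Arfgap1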
#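 Repeats: one replicate per compound; assay system: rat Arfgap1 catalytic domain, aa 1-136; times: enzyme reaction 120 min at 25 °C after 20 min preincubation; detection: FP of antibody-bound GDP Alexa 633 tracer, ex 620/em 688 nm; benchmarks: high control wells lacking Arfgap1, low control full reaction with DMSO; reagent: human ARF1(Δ1-17)-GTP substrate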
# UHRF1 MBD2 ctr = UHRF1 methylated DNA binding inhibitors, primary screen, counter-screen for MBD2 inhibitor project, biochemical, TR-FRET, human UHRF1, single concentration; E3 ubiquitin-protein ligase UHRF1 (Homo sapiens), Q96T88; UHRF1 binding to methylated oligo; inhibition, % at 4.4 µM; 370,000 tested, 0.75% active; AID 687016, 2013; in the data active = inhibition above about 21%;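 also: UHRF1 SRA domain binding a hemimethylated CpG hairpin DNA probe; 0% = median of test compound wells and 100% = reference inhibitor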
# Target sequence (Q96T88 whole entry, looked up, the tested form may be a part): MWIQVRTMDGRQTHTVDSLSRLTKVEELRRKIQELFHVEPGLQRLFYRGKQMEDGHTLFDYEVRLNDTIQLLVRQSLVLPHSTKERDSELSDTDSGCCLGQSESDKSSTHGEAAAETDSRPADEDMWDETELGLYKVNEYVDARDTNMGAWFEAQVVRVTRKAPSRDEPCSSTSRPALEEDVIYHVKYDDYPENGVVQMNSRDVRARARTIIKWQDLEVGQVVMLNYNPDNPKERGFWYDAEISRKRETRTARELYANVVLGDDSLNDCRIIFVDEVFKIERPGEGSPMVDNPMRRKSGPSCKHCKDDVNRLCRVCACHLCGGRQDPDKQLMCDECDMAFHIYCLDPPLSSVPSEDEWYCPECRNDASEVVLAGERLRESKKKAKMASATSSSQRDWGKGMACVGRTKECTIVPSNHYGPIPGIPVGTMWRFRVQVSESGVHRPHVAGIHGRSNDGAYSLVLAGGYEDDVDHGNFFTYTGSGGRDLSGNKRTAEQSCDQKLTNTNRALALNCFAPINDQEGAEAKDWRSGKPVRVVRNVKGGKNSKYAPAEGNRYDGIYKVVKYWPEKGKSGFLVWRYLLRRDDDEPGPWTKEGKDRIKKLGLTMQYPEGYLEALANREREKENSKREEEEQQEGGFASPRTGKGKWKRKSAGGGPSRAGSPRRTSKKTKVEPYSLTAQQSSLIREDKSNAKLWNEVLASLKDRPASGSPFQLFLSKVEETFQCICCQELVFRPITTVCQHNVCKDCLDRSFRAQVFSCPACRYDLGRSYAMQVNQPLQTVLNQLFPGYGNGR
# TDP2 inh = human TDP2 enzyme inhibitors, primary screen, biochemical, epi absorbance, recombinant enzyme. Tyrosyl-DNA phosphodiesterase 2 (Homo sapiens), O95551. T5PNP hydrolysis, p-nitrophenol absorbance 415 nm. inhibition, % at 12.8 µM. 370,000 tested, 0.34% active;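 active = inhibition above the mean of all tested compounds plus 3 SD, set per campaign, cut at about 25% in these data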;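 also: 0% = DMSO with enzyme and 100% = buffer with substrate but no TDP2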
#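 Assay system: Recombinant human TDP2 | Quantity: 120 nM TDP2 per well | Incubation: 2 h at 37 °C | Signal: Epi absorbance | Evaluation: Percent inhibition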
# LEDGF integ inh = blockers of LEDGF/p75-dependent integrase strand transfer – biochemical, TR-FRET, high throughput, primary screen; HIV-1 integrase (with human LEDGF/p75); TR-FRET IN-LEDGF/p75 DNA integration, Eu/Cy5; inhibition, % at 3.7 µM; 370,000 tested, 0.64% active;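 active = inhibition above the screen-wide mean plus 3 SD, cut at about 13% in these data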;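 also: signal is the Cy5 over europium emission ratio at 671 and 618 nm; 0% = plate median of compound wells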
# ASAP1 GAP conf = ASAP1 GAP activity inhibitors, confirmation, biochemical, fluorescence polarization, human, triplicate. 620 tested, 37% active. ASAP1-stimulated Arf1 GTPase, GDP fluorescence polarization. shares compounds with ASAP1 inh. inhibition, % at 16.5 µM. AID 624431, 2012;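 active = mean inhibition over triplicates exceeds the hit threshold derived for the earlier primary screening run, cut at about 25% in these data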
# ARFGAP1 inh conf = ARFGAP1 inhibitor hit confirmation, biochemical, fluorescence polarization, triplicate | inhibition, % at 16.5 µM | 890 tested, 30% active | ARFGAP1-stimulated ARF1 GTP hydrolysis, GDP tracer FP | shares compounds with ARFGAP1 inhibitor | AID 651608, 2012;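 active = average inhibition over triplicates above the hit cutoff set in the earlier primary screen, cut at about 25% in these data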;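 also: 0% = Arfgap1 plus ARF1-GTP with DMSO and 100% = wells lacking Arfgap1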
# * = called active by the depositor; nt = not tested or not shown.
SMILES,MBD2 inh,ASAP1 inh,ARFGAP1 inhibitor,UHRF1 MBD2 ctr,TDP2 inh,LEDGF integ inh,ASAP1 GAP conf,ARFGAP1 inh conf
O=C(O)c1cc(NN=Nc2cccc([N+](=O)[O-])c2)cc([N+](=O)[O-])c1,0,29*,48*,-2,3,0,81*,94*
NC(=NCCc1c[nH]c2ccccc12)NC(=O)OCc1ccccc1,3,nt,nt,0,6,0,nt,nt
O=c1c2[nH]cnc2n(-c2cccc(F)c2)c(=O)n1Cc1ccccc1,3,1,25*,4,7,-1,nt,3
COc1ccc([C@H]2CN(c3ccc(OC)cc3)C(=O)[C@@H]2CC(=O)Nc2ccccc2)cc1,-7,28*,0,-2,0,-1,5,nt
COc1cc(NC(=O)c2cc3c(C)nc4ccccc4c3o2)cc(OC)c1OC,0,33*,47*,2,3,-1,69*,52*
COc1cc(/C=C2/SC(N)=NC2=O)ccc1Oc1ccc([N+](=O)[O-])cc1[N+](=O)[O-],0,29*,-4,3,0,-1,49*,nt
COC(=O)c1c(NC(=O)CSc2nnnn2-c2ccccc2)sc2c1CCC(C)C2 (centres undefined),-1,-11,2,2,-6,1,nt,nt
Fc1ccc(-c2cc(-c3nnc4sc(Cc5cccs5)nn34)[nH]n2)cc1,1,nt,nt,-1,-4,7,nt,nt
COc1cc2c3nnc(-c4ccccc4)c-3cn(Cc3ccccc3F)c2cc1OC,-4,58*,36*,0,-8,-1,116*,36*
Cc1ccc(Cl)cc1NC1=C/C(=N\S(=O)(=O)c2cccs2)c2ccccc2C1=O,-4,19,11,-4,23,10,nt,nt
O=S1(=O)c2ccc(Br)cc2OC[C@H](Cc2ccccc2)N1Cc1cn(Cc2ccc(Br)cc2)nn1,0,nt,nt,-4,-10,-2,nt,nt
Cc1ccccc1N1CCN(C(=O)CN2C(=O)c3ccccc3C2=O)CC1,-2,26*,-8,-2,7,1,0,nt
CN(CC(=O)Nc1cccc(F)c1)C(=O)c1cc(-c2ccco2)nc2ccccc12,10,-10,-15,18,9,6,nt,nt
Cc1c(C(=O)Oc2ccc(-c3cnc4ccccc4n3)cc2)cccc1[N+](=O)[O-],0,25*,-2,0,-5,-3,13,nt
O=C(CSc1ccccc1)Nc1ccc(-c2nc3ccccc3[nH]2)cc1,9,57*,45*,2,3,-3,57*,59*
C[C@@H]1CC2=C(C(=O)OC(C)(C)O2)[C@H](c2ccc(Cl)cc2)O1,-5,26*,9,-4,4,3,-2,nt
COc1ccc(/C=N/NC(=O)c2nc(-c3ccccc3)cc(-c3ccccc3)n2)cc1O,-2,26*,11,-5,8,-3,32*,nt
Cc1ccc(-c2nc3ccc(C)cn3c2Cc2ccsc2)cc1,5,12,-1,13,-2,-1,nt,nt
CC(=O)c1ccc([C@H](O)[C@H](C)C(=O)N(C)c2ccccc2)cc1,-4,nt,nt,-3,4,2,nt,nt
CC(=O)Nc1cc(-c2ccc(N3CCN(C)CC3)cc2)cn2c(-c3ccc(S(C)(=O)=O)cc3)cnc12,2,69*,74*,25*,4,1,148*,142*
COc1ccc2c(c1)CC/C(=C\c1ccc(OC)c(Cn3nc(C)cc3C)c1)C2=O,0,46*,29*,1,0,-1,56*,8
O=C(CNC(=O)c1ccccc1O)N/N=C/c1cc(Br)ccc1OC(=O)/C=C/c1ccco1,0,26*,21,-2,1,-3,19,nt
C=CCN1[C@@H](C)COc2cccc(F)c2S1(=O)=O,-5,nt,nt,0,10,1,nt,nt
COc1ccc(S[C@]2(C(=O)N3CCN(c4ncccn4)CC3)CC(=O)N(c3ccc4ccccc4c3)[C@@H]2c2ccc(OC)cc2)cc1,2,nt,nt,1,-3,-1,nt,nt
CCOC(=O)N1CCN(C(=O)C[C@H]2C[C@@]3(C(=O)OC)C(=C[C@H](C4CCCC4)O[C@@H]3C)N(Cc3ccco3)C2=O)CC1,1,nt,nt,2,-5,0,nt,nt
SMILES,MBD2 inh,ASAP1 inh,ARFGAP1 inhibitor,UHRF1 MBD2 ctr,TDP2 inh,LEDGF integ inh,ASAP1 GAP conf,ARFGAP1 inh conf
O=S(=O)(c1ccc(N2CCOCC2)cc1)N1CCOCC1,2,-1,-9,0,3,-3,nt,nt
O=C(O)/C=C/C(=O)Nc1ccc(C(=O)c2ccccc2)cc1,1,1,-3,0,6,1,nt,nt
O=C(Nc1ccc(Cn2cccn2)cc1)c1ccc(COc2cccc(Br)c2)cc1,0,29*,20,0,-8,1,7,nt
Oc1ccccc1C=NNC(=S)NN=Cc1ccccc1O,-3,32*,55*,-5,7,2,58*,71*
COC1=Nc2ccccc2N2CCN=C12,3,0,9,1,-2,-1,nt,nt
CON1C(=O)CN(C(C)=O)C1c1ccc(Cl)cc1Cl (centres undefined),7,3,8,3,-17,-7,nt,nt
COC(=O)[C@]12C[C@H](CC(=O)NCc3cccc4ccccc34)C(=O)N(Cc3cccc4ccccc34)C1=C[C@H](C(C)(C)C)O[C@@H]2C,5,nt,nt,2,-4,5,nt,nt
COc1ccc(C2C(C(=O)c3ccccc3)N3c4ccccc4C=CC3C2[N+](=O)[O-])cc1 (centres undefined),-12,29*,27*,-11,-8,3,12,10
COc1ccc(/C=C2\C(=O)NC(=S)N2C(=O)c2ccc(F)cc2)cc1,-3,25*,-11,-2,12,2,7,nt
COCC#Cc1ccc(CC[C@H]2O[C@H]3CC[C@@H](CO)O[C@H]3C[C@H]2n2cc(C(C)(C)O)nn2)cc1,10,nt,nt,11,-8,2,nt,nt
